Results published in ChEMBL document CHEMBL1129038, “Studies on selectin blocker. 1. Structure-activity relationships of sialyl Lewis X analogs” (J Med Chem, 1996).

How the values were obtained:
[1] = target: T1, E-selectin (Homo sapiens, UniProt P16581); assay: Inhibitory activity against human chimeric E-selectin-Ig
T1 sequence (P16581 whole entry): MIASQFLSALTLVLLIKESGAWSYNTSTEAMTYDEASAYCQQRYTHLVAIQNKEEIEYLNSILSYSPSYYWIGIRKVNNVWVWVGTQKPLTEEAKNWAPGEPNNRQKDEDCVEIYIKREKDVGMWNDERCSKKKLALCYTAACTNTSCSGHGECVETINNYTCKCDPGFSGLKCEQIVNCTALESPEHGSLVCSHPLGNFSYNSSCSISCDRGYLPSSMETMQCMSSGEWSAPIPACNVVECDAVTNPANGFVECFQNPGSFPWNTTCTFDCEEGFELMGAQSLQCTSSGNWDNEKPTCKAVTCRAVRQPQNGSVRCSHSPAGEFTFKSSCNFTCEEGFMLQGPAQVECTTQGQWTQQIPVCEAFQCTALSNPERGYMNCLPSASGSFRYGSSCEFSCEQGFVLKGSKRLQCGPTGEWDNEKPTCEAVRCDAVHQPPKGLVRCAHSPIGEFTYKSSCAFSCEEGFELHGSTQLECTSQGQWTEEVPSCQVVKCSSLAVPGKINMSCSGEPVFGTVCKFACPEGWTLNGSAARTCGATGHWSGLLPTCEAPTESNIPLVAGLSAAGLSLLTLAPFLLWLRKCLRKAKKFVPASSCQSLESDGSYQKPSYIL
Procedure, shortened: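 Competitive ELISA. sLeX-pentaceramide was adsorbed at 100 pmol per well and blocked with 5% BSA-PBS. E-selectin-Ig fusion (lectin, EGF and two complement regulatory repeats on human IgG1 hinge/CH2/CH3; cDNA from HUVEC mRNA) was precomplexed 30 min with biotin-anti-human IgG(Fc)/streptavidin-alkaline phosphatase. Compound at 100, 25, 6.25 or 1.56 µM final was preincubated with the complex 30 min, then 37 °C for 45 min. pNPP read at 405 nm; duplicates.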

[2] = target: T2, P-selectin (Homo sapiens, UniProt P16109); assay: Inhibitory activity against human chimeric Selectin P-Ig
T2 sequence (P16109 whole entry): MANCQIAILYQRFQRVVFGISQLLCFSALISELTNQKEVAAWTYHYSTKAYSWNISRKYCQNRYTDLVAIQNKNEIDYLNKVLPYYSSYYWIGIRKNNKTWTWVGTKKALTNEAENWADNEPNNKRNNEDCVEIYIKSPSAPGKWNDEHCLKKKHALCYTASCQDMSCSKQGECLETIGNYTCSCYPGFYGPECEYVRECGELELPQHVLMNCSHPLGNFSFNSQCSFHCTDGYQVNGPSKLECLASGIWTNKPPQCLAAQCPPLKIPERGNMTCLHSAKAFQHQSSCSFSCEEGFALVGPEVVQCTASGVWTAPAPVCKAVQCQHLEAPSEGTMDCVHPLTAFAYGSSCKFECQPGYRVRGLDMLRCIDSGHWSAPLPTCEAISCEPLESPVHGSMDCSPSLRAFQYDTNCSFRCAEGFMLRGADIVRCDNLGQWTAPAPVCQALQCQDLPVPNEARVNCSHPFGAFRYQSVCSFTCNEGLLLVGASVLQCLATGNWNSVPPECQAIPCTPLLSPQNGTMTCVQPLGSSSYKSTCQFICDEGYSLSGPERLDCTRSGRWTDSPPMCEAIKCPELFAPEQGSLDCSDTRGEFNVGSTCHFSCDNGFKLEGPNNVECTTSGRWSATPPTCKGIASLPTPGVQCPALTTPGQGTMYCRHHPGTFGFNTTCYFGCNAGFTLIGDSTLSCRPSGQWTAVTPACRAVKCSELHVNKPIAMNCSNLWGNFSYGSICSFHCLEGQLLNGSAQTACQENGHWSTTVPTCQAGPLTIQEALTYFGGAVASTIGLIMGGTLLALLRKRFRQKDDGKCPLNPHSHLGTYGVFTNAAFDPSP
Procedure, shortened: (§1)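 Competition against binding of the sLeX pentasaccharide ceramide ligand to purified selectin-Ig. The fusions carry the lectin, EGF and two complement regulatory repeats on the human IgG1 hinge/Fc and were expressed in COS7 (transient) or CHO (stable) cells. The P-selectin cDNA came from HUVEC mRNA and the L-selectin cDNA from Jurkat mRNA, both by RT-PCR.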

[3] = target: T3, L-selectin (Homo sapiens, UniProt P14151); assay: Inhibitory activity against human chimeric L-selectin-Ig; procedure, shortened: as §1
T3 sequence (P14151 whole entry): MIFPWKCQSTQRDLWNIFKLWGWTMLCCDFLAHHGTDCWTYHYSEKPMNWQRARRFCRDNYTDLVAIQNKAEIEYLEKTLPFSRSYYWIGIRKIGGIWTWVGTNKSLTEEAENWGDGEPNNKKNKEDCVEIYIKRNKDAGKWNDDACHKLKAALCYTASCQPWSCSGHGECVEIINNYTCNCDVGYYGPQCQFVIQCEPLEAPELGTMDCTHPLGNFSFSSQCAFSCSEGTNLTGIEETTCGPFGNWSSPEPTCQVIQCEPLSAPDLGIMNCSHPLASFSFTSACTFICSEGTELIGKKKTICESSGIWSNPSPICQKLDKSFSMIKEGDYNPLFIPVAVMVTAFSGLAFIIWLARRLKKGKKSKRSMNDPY

SMILES	IC50 [1]	IC50 [2]	IC50 [3]
CC(=O)N[C@H]1[C@H]([C@H](O)[C@H](O)CO)O[C@@](O[C@@H]2[C@H](O)[C@@H](O)[C@H](O[C@H]3[C@H](O[C@@H]4O[C@@H](C)[C@@H](O)[C@@H](O)[C@@H]4O)[C@@H](O)CO[C@@H]3CO)O[C@@H]2O)(C(=O)O)C[C@@H]1O	240 µM	> 1000 µM	220 µM
C[C@@H]1O[C@@H](O[C@@H]2CCO[C@H](CO)[C@H]2O[C@@H]2O[C@H](CO)[C@H](O)[C@H](OP(=O)(O)O)[C@H]2O)[C@@H](O)[C@H](O)[C@@H]1O	> 1000 µM	> 1000 µM	420 µM
CC(=O)N[C@H]1[C@H]([C@H](O)[C@H](O)CO)O[C@@](O[C@H]2[C@@H](O)[C@@H](CO)O[C@@H](O[C@@H]([C@H](O[C@@H]3O[C@@H](C)[C@@H](O)[C@@H](O)[C@@H]3O)[C@H](C=O)NC(C)=O)[C@H](O)CO)[C@@H]2O)(C(=O)O)C[C@@H]1O [SIALYL LEWIS X]	600 µM	> 1000 µM	> 1000 µM

Results, then the compound that gave them:

IC50 [1]	IC50 [2]	IC50 [3]	SMILES
> 1000 µM	560 µM	> 1000 µM	C[C@@H]1O[C@@H](O[C@@H]2CCO[C@H](CO)[C@H]2O[C@@H]2O[C@H](CO)[C@H](O)[C@H](OS(=O)(=O)O)[C@H]2O)[C@@H](O)[C@H](O)[C@@H]1O
> 1000 µM	> 1000 µM	> 1000 µM	CC(=O)N[C@H]1CO[C@H](CO)[C@@H](O[C@@H]2O[C@H](CO)[C@H](O)[C@H](OS(=O)(=O)O)[C@H]2O)[C@@H]1O[C@@H]1O[C@@H](C)[C@@H](O)[C@@H](O)[C@@H]1O
> 1000 µM	670 µM	> 1000 µM	C[C@@H]1O[C@@H](O[C@H]2[C@H](O[C@@H]3O[C@H](CO)[C@H](O)[C@H](OS(=O)(=O)O)[C@H]3O)[C@@H](CO)OC[C@@H]2O)[C@@H](O)[C@H](O)[C@@H]1O
